According to ChEMBL document CHEMBL1153170, “Novel imidazolopyrimidines as dual PI3-Kinase/mTOR inhibitors” (Bioorg Med Chem Lett, 2010):
The source made the active and inactive calls. The rule behind the calls is not given here.

Key:
[1] = target: Phosphatidylinositol 4,5-bisphosphate 3-kinase catalytic subunit gamma isoform (Homo sapiens, UniProt P48736); experiment: Inhibition of PI3Kgamma
[2] = target: T1, Phosphatidylinositol 4,5-bisphosphate 3-kinase catalytic subunit alpha isoform (Homo sapiens, UniProt P42336); experiment: Inhibition of PI3Kalpha
[3] = target: Serine/threonine-protein kinase mTOR (Homo sapiens, UniProt P42345); experiment: Inhibition of mTOR
[4] = target: T1, Phosphatidylinositol 4,5-bisphosphate 3-kinase catalytic subunit alpha isoform; experiment: Inhibition of PI3Kalpha in human MDA-MB-361 cells assessed as reduction of phosphorylated Akt (T308) level after 4 hrs by Western blotting; format: cell-based
How it was run: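 Cells seeded 24 h before 4 h compound exposure in complete growth medium, washed with cold PBS, lysed in Tris-HCl pH 7.5/NaCl/EDTA/EGTA/Triton buffer with phosphatase and protease inhibitors. Lysates resolved by SDS-PAGE, blotted to nitrocellulose, probed for phospho-Akt T308, total Akt, actin; HRP secondary, chemiluminescent detection.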

[5] = Growth inhibition of human PC3MM2 cells after 72 hrs by celltiter assay; format: functional, cell-based; settings: PC3MM2, 72 h
How it was run: (§1)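 Cells from ATCC, maintained at 37 °C, 5% CO2 in growth medium with 10% fetal calf serum plus penicillin/streptomycin. Seeding density set per line's growth characteristics; 96-well format. Viable cells quantified by CellTiter 96 aqueous non-radioactive colorimetric proliferation assay after 72 h compound exposure.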

MDA-MB-361 = experiment: Growth inhibition of human MDA-MB-361 cells after 72 hrs by celltiter assay; format: functional, cell-based; settings: MDA-MB-361, 72 h; how it was run: as §1
[6] = target: T1, Phosphatidylinositol 4,5-bisphosphate 3-kinase catalytic subunit alpha isoform; settings: MDA-MB-361, 10 to 30 uM

T1 sequence (P42336 whole entry, canonical isoform): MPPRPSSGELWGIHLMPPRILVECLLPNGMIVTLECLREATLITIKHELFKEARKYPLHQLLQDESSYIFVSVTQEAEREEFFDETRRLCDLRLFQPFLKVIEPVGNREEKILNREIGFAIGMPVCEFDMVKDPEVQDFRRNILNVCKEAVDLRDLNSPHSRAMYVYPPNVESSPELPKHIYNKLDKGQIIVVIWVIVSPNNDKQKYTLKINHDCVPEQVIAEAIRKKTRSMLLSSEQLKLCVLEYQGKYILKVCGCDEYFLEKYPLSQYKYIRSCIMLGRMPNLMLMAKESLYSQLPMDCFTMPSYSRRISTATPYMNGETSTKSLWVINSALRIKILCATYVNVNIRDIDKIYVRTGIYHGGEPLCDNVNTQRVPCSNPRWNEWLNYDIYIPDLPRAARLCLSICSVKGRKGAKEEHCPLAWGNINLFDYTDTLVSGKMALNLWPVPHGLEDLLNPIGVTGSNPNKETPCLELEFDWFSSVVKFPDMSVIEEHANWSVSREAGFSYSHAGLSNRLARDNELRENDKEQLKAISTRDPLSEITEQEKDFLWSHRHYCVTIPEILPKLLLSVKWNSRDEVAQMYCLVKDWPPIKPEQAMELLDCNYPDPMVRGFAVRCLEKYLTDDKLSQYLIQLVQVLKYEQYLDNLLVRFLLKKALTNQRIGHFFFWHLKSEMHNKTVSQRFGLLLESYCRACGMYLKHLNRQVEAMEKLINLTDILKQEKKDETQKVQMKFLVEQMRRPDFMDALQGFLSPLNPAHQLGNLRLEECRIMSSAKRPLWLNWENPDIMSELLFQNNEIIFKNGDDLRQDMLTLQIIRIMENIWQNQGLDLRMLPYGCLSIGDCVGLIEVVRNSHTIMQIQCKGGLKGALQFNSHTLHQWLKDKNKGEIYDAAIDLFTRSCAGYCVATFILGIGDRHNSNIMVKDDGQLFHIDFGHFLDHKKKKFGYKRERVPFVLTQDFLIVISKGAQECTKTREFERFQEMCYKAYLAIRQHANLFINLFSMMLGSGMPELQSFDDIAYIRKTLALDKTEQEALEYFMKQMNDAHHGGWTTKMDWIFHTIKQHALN
Chain of Phosphatidylinositol 4,5-bisphosphate 3-kinase catalytic subunit gamma isoform (P48736 whole entry, canonical isoform): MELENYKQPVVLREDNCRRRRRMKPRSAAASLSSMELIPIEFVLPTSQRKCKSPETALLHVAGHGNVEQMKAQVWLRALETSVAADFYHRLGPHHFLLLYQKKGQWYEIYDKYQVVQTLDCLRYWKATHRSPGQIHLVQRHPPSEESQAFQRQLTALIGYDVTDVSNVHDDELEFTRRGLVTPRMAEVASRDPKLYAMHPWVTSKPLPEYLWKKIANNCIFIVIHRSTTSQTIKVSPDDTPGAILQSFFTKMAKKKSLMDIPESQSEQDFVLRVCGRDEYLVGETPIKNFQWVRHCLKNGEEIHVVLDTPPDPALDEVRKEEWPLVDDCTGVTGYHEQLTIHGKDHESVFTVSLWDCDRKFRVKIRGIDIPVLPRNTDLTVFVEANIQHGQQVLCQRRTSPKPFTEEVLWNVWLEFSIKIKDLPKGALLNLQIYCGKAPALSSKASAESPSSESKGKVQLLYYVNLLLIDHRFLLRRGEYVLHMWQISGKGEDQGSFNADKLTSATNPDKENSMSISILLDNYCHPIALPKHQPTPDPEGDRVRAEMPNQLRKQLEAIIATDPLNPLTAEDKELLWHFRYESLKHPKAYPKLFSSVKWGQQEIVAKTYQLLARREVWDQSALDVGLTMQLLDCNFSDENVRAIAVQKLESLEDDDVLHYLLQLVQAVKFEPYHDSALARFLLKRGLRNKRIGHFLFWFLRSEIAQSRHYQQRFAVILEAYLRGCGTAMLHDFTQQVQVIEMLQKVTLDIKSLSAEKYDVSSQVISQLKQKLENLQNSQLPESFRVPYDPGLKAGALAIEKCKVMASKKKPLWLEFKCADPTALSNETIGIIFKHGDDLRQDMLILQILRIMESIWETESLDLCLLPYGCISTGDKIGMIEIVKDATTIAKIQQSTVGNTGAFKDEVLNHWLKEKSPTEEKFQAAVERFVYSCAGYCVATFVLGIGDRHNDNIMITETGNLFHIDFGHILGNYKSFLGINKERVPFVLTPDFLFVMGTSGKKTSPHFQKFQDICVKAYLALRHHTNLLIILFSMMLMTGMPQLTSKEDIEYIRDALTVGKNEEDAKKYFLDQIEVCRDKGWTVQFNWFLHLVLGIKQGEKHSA

| Compound | IC50 [1] | IC50 [2] | IC50 [3] | IC50 [4] | IC50 (MDA-MB-361) | inhibition [6] | IC50 [5] |
| --- | --- | --- | --- | --- | --- | --- | --- |
| Cc1ccc(CN2CCC(n3cnc4c(N5CCOCC5)nc(-c5cncc(O)c5)nc43)CC2)cc1 | 204 nM | 42 nM |  |  |  |  |  |
| OCc1cccc(-c2nc(N3CCOCC3)c3ncn(C4CCNCC4)c3n2)c1 | 683 nM | 57 nM |  |  |  |  |  |
| Oc1cccc(-c2nc(N3CCOCC3)c3ncn(C4CCN(Cc5cncc(Cl)c5)CC4)c3n2)c1 | 341 nM | 37 nM | 200 nM |  |  |  |  |
| Oc1cncc(-c2nc(N3CCOCC3)c3ncn(C4CCNCC4)c3n2)c1 | 44 nM | 14 nM |  |  |  |  |  |
| Oc1cncc(-c2nc(N3CCOCC3)c3nc[nH]c3n2)c1 | 47 nM | 11 nM |  |  |  |  |  |
| Oc1cccc(-c2nc(N3CCOCC3)c3ncn(C4CCN(Cc5ccc(N6CCOCC6)nc5)CC4)c3n2)c1 | 368 nM | 40 nM | 152 nM |  |  |  |  |
| Oc1cccc(-c2nc(N3CCOCC3)c3nc[nH]c3n2)c1 | 2340 nM | 150 nM | 1650 nM |  |  |  |  |
| CN(C)CCCOc1ccc(CN2CCC(n3cnc4c(N5CCOCC5)nc(-c5cccc(CO)c5)nc43)CC2)cc1 | 265 nM | 16 nM |  | 300 nM | 685 nM | Active | 512 nM |
| Oc1cccc(-c2nc(N3CCOCC3)c3ncn(C4CCNCC4)c3n2)c1 | 133 nM | 64 nM | 950 nM |  |  |  |  |
| COc1ccc(CN2CCC(n3cnc4c(N5CCOCC5)nc(-c5cccc(O)c5)nc43)CC2)cn1 | 306 nM | 55 nM |  |  |  |  |  |
| Oc1cncc(-c2nc(N3CCOCC3)c3ncn(C4CCN(Cc5ccc(F)nc5)CC4)c3n2)c1 | 61 nM | 94 nM |  |  |  |  |  |
| Oc1cncc(-c2nc(N3CCOCC3)c3ncn(C4CCN(Cc5ccc(Cl)cc5)CC4)c3n2)c1 | 119 nM | 16 nM |  |  |  |  |  |

The next lines start with results.

| IC50 [1] | IC50 [2] | IC50 [3] | IC50 [4] | IC50 (MDA-MB-361) | inhibition [6] | Compound | IC50 [5] |
| --- | --- | --- | --- | --- | --- | --- | --- |
| 583 nM | 66 nM |  |  |  |  | Oc1cccc(-c2nc(N3CCOCC3)c3ncn(C4CCN(Cc5cccnc5)CC4)c3n2)c1 |  |
| 640 nM | 44 nM | 2050 nM |  |  |  | OCc1cccc(-c2nc(N3CCOCC3)c3ncn(C4CCN(c5ccc(F)cc5F)CC4)c3n2)c1 |  |
| 1100 nM | 42 nM |  |  |  |  | OCc1cccc(-c2nc(N3CCOCC3)c3ncn(C4CCN(Cc5ccccc5F)CC4)c3n2)c1 |  |
| 10000 nM | 75 nM |  |  |  |  | Oc1cccc(-c2nc(N3CCOCC3)c3ncn(C4CCN(Cc5ccccc5)CC4)c3n2)c1 |  |
| 776 nM | 65 nM |  |  |  |  | OCc1cccc(-c2nc(N3CCOCC3)c3ncn(C4CCN(Cc5ccccn5)CC4)c3n2)c1 |  |
| 594 nM | 70 nM |  |  |  |  | OCc1cccc(-c2nc(N3CCOCC3)c3ncn(C4CCN(Cc5ccc(F)cc5)CC4)c3n2)c1 |  |
| 223 nM | 23 nM |  |  |  |  | OCc1cccc(-c2nc(N3CCOCC3)c3ncn(C4CCN(Cc5ccc(-c6ccncc6)cc5)CC4)c3n2)c1 |  |
| 1380 nM | 189 nM |  |  |  |  | CC(=O)N1CCC(n2cnc3c(N4CCOCC4)nc(-c4cccc(CO)c4)nc32)CC1 |  |
